The term inhibition denotes how much of the control response was suppressed.

The structures appear in SMILES notation.

13 compounds from ChEMBL document CHEMBL1137225, “Synthesis of analogues of Congo red and evaluation of their anti-prion activity” (2004) can be followed below.

Format in all cases: functional
Experiment [1] deals with Major prion protein (Mus musculus) (UniProt P04925). As to the kind of experiment: Inhibition of PrP-res formation in SMB (Scrapie mouse brain) cells at 10 uM. Summed up:
(§1)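 Persistently scrapie-infected mouse SMB cells in 199 medium with 10% FCS, 5% newborn calf serum, 37 °C, 5% CO2; plated at 50% confluency, attached 24 h, then given fresh medium with compound diluted from 10 mM DMSO stock for 4 days. Lysates digested with proteinase K (80 μg/mL, 1 h, 37 °C); PrP-res detected by DR1 western blot, ECL, densitometry.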

Another experiment relates to SMB. Kind of experiment: (§2) Compound was tested for the inhibition of PrP-res formation in SMB cells at 50 uM. Particulars: Mus musculus. Summed up:
as §1

Experiment [2] has as its target Major prion protein (Mus musculus) (UniProt P04925). Kind of experiment: Inhibition of PrPC polymerization by PrP-res at 100 uM. Also on record: scale not given: the % may be the effect or the level left. The procedure, abridged:
(§3)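 Substrate recombinant mouse PrP refolded without metal ions (50 μg), preincubated with compound (100 μM) in 500 μL H2O pH 6.5 for 30 min; seeded with aged Mn2+-refolded mouse PrP (10 μg). Turbidity read at 325 nm (5-mm cuvette) immediately and after 5 min; absorbance increase expressed as percentage of DMSO control.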

Experiment [3] is described as follows: as §2. Particulars: Mus musculus. Summed up:
as §1

A short description of experiment [4]: Compound was tested for the ability to inhibit the polymerization of PrPC by PrP-res at 100 uM; value ranges from 17-50 %. The arrangement: scale not given: the % may be the effect or the level left. Summed up:
as §3

Experiment [5] in a line: Effective dose required for the inhibition of PrP-res formation in SMB cells; value ranges from 25-50 nM. Particulars: Mus musculus, read-out: ED50 (the source's name). The procedure, abridged: as §1
Experiment [6] is described as follows: Compound was tested for the inhibition of PrP-res formation in SMB cells at 2 uM. The settings on record: Mus musculus. The procedure, abridged: as §1

Chain of Major prion protein (Mus musculus) (P04925 whole entry): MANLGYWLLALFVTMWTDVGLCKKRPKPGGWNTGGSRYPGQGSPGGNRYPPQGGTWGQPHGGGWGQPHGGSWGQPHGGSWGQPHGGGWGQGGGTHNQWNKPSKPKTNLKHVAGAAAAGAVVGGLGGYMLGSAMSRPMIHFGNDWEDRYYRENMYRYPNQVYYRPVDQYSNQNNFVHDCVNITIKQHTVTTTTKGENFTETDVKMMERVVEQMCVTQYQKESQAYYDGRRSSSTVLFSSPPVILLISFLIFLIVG

For the compound `O=C(Oc1ccccc1)c1ccc(NS(=O)(=O)c2ccc(-c3ccc(S(=O)(=O)Nc4ccc(C(=O)Oc5ccccc5)c(O)c4)cc3)cc2)cc1O`, the inhibition entry (in experiment [1]; in the experiment on SMB) was “Negative” each time. The Control in experiment [2] was 90%.

Regarding `COC(=O)c1ccc(/N=C/c2ccc(-c3ccc(/C=N/c4ccc(C(=O)OC)cc4O)cc3)cc2)c(O)c1`, in experiment [1], the inhibition result was “Negative”. Also, 50 µM produced 53% inhibition in experiment [3]. Moreover, the Control in experiment [2] came out at 49%.

In the case of `O=C(Oc1ccccc1)c1ccc(/N=C/c2ccc(/C=N/c3ccc(C(=O)Oc4ccccc4)c(O)c3)cc2)cc1O`, the inhibition entry (in experiment [1]; in the experiment on SMB) was “Negative” each time. Moreover, in experiment [2], the Control amounted to 113%.

As to `COc1ccc(C(=O)O)cc1NS(=O)(=O)c1ccc(-c2ccc(S(=O)(=O)Nc3cc(C(=O)O)ccc3OC)cc2)cc1`, the inhibition result in experiment [1] is “Negative”. The same compound had an inhibition at 50 µM in experiment [3] of 33%. This compound also showed a Control in experiment [2] of 62%.

For the compound `COC(=O)c1ccc(OC)c(NS(=O)(=O)c2ccc(-c3ccc(S(=O)(=O)Nc4cc(C(=O)OC)ccc4OC)cc3)cc2)c1`, the inhibition entry (in experiment [1]; in the experiment with SMB) was “Negative” each time. The Control in experiment [2] was determined as 77%.

As for `COC(=O)c1ccc(/N=C/c2ccc(/C=N/c3ccc(C(=O)OC)cc3O)cc2)c(O)c1`, the inhibition result (in experiment [1]; in the experiment with SMB) was “Negative” each time. In addition, the Control in experiment [2] was found to be 140%.

On to `COC(=O)c1ccc(NC(=O)c2ccc(-c3ccc(C(=O)Nc4ccc(C(=O)OC)cc4O)cc3)cc2)c(O)c1`, for which the Control in experiment [4] is 50%. In addition, the inhibition result in experiment [1] was “Positive”. In addition, in experiment [5], the EC50 was 50 nM.

Turning to `O=C(O)c1ccc(/N=C/c2ccc(/C=N/c3ccc(C(=O)O)cc3O)cc2)c(O)c1`, the inhibition result (in experiment [1]; in the experiment with SMB) was “Negative” in each case. For the same compound, the Control in experiment [2] was determined as 35%.

In the case of `O=C(O)c1cc(/C=C/c2ccc(/C=C/c3ccc(O)c(C(=O)O)c3)cc2)ccc1O`, the inhibition result in experiment [1] was “Negative”. The inhibition at 50 µM in experiment [3] was 3%. This compound showed a Control in experiment [2] of 72%.

For `COC(=O)c1ccc(NS(=O)(=O)c2ccc(-c3ccc(S(=O)(=O)Nc4ccc(C(=O)OC)cc4O)cc3)cc2)c(O)c1`, the inhibition entry in experiment [1] is “Negative”. In experiment [3], this compound registered an inhibition at 50 µM of 77%. Moreover, the Control in experiment [2] turned out to be 30%.

As to `O=C(O)c1cc(NS(=O)(=O)c2ccc(-c3ccc(S(=O)(=O)Nc4cc(C(=O)O)cc(C(=O)O)c4)cc3)cc2)cc(C(=O)O)c1`, the inhibition result (in experiment [1]; in the experiment with SMB) was “Negative” in each case. In experiment [2], this compound came in with a Control of 2%.

In experiment [6], `Oc1ccc(/C=C/c2ccc(/C=C/c3ccc(O)cc3)cc2)cc1` returned an inhibition at 2 µM of 5%.

As for `O=C(O)c1ccc(NS(=O)(=O)c2ccc(-c3ccc(S(=O)(=O)Nc4ccc(C(=O)O)cc4O)cc3)cc2)c(O)c1`, the inhibition result (in experiment [1]; in the experiment with SMB) was “Negative” in each case. Further, in experiment [2], the Control worked out at 12%.
